ChEMBL document CHEMBL2010761, “NO-SSRIs: Nitric Oxide Chimera Drugs Incorporating a Selective Serotonin Reuptake Inhibitor” (ACS Med Chem Lett, 2011)
Active and inactive are the calls of the source. The rule behind the calls is not given here.

Key:
[1] = biological target: Sodium-dependent serotonin transporter (Homo sapiens) (UniProt P31645); test: Inhibition of human SERT-mediated serotonin reuptake in HEK293 cells at 100 nM relative to fluoxetine; format: cell-based
Outline: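 HEK-293 cells stably transfected with human SERT cDNA were used to measure serotonin reuptake with test compounds at 100 nM. […] Means ± SEM from three separate experiments.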

Rattus norvegicus [2] = test: Antidepressant activity in Sprague-Dawley rat assessed as increase in swimming time at 10 mg/kg, ip administered 1, 5 and 24 hrs prior test by forced swimming task analysis relative to control; format: functional, organism-based; design: dose 10 mg/kg
Outline: (§1)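 Male Sprague-Dawley rats, 200–250 g, given a 15 min pre-swim in the water tank 24 h before testing. Drug or vehicle given ip at 24, 5 and 1 h before the test. The 5 min test was scored in 60 blocks of 5 s for struggle, swimming and immobility. Means and SEMs; ANOVA with Tukey post hoc test.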

Mus musculus [3] = test: Antiamnesic activity in scopolamine-induced C57BL/6 mouse assessed as aversive memory measuring increase in latency to enter dark area at 1 mg/kg, ip administered 20 mins prior training measured after 48 hrs by step-through passive avoidance task analysis relative to control; format: functional, organism-based; design: dose 1 mg/kg
Outline: (§2)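 Mice trained 2 h after habituation. Scopolamine 1 mg/kg in saline given ip 30 min before training, test drug in 25% DMSO given ip 20 min before training. Footshock 0.6 mA for 2 s on entering the dark compartment, with the door closing. Latency to enter the dark chamber recorded 48 h after training, drug-free. N = 9–11. Means and SEMs; ANOVA with Tukey post hoc test.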

Rattus norvegicus [4] = test: Antidepressant activity in Sprague-Dawley rat assessed as change in struggle time at 10 mg/kg, ip administered 1, 5 and 24 hrs prior test by forced swimming task analysis relative to control; format: functional, organism-based; design: dose 10 mg/kg; outline: as §1
Rattus norvegicus [5] = test: Antidepressant activity in Sprague-Dawley rat assessed as decrease in immobility time at 10 mg/kg, ip administered 1, 5 and 24 hrs prior test by forced swimming task analysis relative to control; format: functional, organism-based; design: dose 10 mg/kg; outline: as §1
Plasma [6] = test: Prodrug activation in mouse plasma assessed as formation of fluoxetine at 15 mg/kg, ip after 20 mins by LC-MS/MS analysis; format: organism-based; design: dose 15 mg/kg, route intraperitoneal; details: in vivo
[7] = Prodrug activation in PBS at pH 7 to 8 assessed as hydrolysis of compound to fluoxetine at 200 uM after 7 hrs by HPLC-UV analysis; details: buffer, pH 7, 7 h
Rattus norvegicus [8] = test: Antidepressant activity in Sprague-Dawley rat assessed as change in struggle time at 26.5 mg/kg, ip administered 1, 5 and 24 hrs prior test by forced swimming task analysis relative to control; format: functional, organism-based; design: dose 26.5 mg/kg
Outline: (§3)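 Drug was given ip at 24, 5 and 1 h before the 5 min test, which was scored in 60 blocks of 5 s for struggle, swimming and immobility durations. Comparison was against vehicle by ANOVA with Tukey's post hoc test; means ± SEM.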

[9] = Prodrug activation in PBS at pH 7.4 assessed as hydrolysis of compound to fluoxetine at 200 uM by HPLC-UV analysis; details: buffer, pH 7.4, 200 µM
Rattus norvegicus [10] = test: Antidepressant activity in Sprague-Dawley rat assessed as decrease in immobility time at 26.5 mg/kg, ip administered 1, 5 and 24 hrs prior test by forced swimming task analysis relative to control; format: functional, organism-based; design: dose 26.5 mg/kg; outline: as §3
Brain [11] = test: Prodrug activation in mouse brain assessed as formation of fluoxetine at 15 mg/kg, ip after 120 mins by LC-MS/MS analysis; format: organism-based; design: dose 15 mg/kg, route intraperitoneal; details: in vivo, 2 h
Brain [12] = test: Prodrug activation in mouse brain assessed as formation of fluoxetine at 15 mg/kg, ip after 20 mins by LC-MS/MS analysis; format: organism-based; design: dose 15 mg/kg, route intraperitoneal; details: in vivo
Mus musculus [13] = test: Antiamnesic activity in scopolamine-induced C57BL/6 mouse assessed as aversive memory measuring increase in latency to enter dark area at 2.05 mg/kg, ip administered 20 mins prior training measured after 48 hrs by step-through passive avoidance task analysis relative to control; format: functional, organism-based; design: dose 2.05 mg/kg
Outline: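 Mice received scopolamine (1 mg/kg in physiological saline, ip) 30 min before training, and test drug in 25% DMSO ip 20 min before training. Training came 2 h after habituation: the animal was placed in the lit compartment, and entry to the dark side triggered door closure and a 0.6 mA, 2 s footshock. Latency to enter the dark chamber was retested 48 h later with no drug. N = 9–11; means ± SEM; ANOVA with Tukey's post hoc test.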

Plasma [14] = test: Prodrug activation in mouse plasma assessed as formation of fluoxetine at 15 mg/kg, ip after 120 mins by LC-MS/MS analysis; format: organism-based; design: dose 15 mg/kg, route intraperitoneal; details: in vivo, 2 h
[15] = Half life in PBS at pH 7 to 8 assessed as hydrolysis of compound to fluoxetine at 200 uM by HPLC-UV analysis; format: physicochemical
[16] = Prodrug activation in PBS at pH 7 assessed as hydrolysis of compound to fluoxetine at 200 uM by HPLC-UV analysis; details: buffer, pH 7, 200 µM
Rattus norvegicus [17] = test: Antidepressant activity in Sprague-Dawley rat assessed as increase in swimming time at 26.5 mg/kg, ip administered 1, 5 and 24 hrs prior test by forced swimming task analysis relative to control; format: functional, organism-based; design: dose 26.5 mg/kg; outline: as §3
[18] = Prodrug activation in PBS assessed as production of NO at 500 uM after 30 mins by chemiluminescence assay; details: buffer, 0.5 h
Outline: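 Compound (500 μM) was mixed with glutathione-containing PBS in a sealed vessel. NO in the headspace was measured by chemiluminescence after 30 min.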

[19] = Prodrug activation in PBS at pH 8 assessed as hydrolysis of compound to fluoxetine at 200 uM by HPLC-UV analysis; details: buffer, pH 8, 200 µM
Mus musculus [20] = test: Antiamnesic activity in scopolamine-induced C57BL/6 mouse assessed as aversive memory measuring increase in latency to enter dark area at 1.54 mg/kg, ip administered 20 mins prior training measured after 48 hrs by step-through passive avoidance task analysis relative to control; format: functional, organism-based; design: dose 1.54 mg/kg; outline: as §2

Sodium-dependent serotonin transporter (Homo sapiens), sequence (P31645 whole entry, looked up): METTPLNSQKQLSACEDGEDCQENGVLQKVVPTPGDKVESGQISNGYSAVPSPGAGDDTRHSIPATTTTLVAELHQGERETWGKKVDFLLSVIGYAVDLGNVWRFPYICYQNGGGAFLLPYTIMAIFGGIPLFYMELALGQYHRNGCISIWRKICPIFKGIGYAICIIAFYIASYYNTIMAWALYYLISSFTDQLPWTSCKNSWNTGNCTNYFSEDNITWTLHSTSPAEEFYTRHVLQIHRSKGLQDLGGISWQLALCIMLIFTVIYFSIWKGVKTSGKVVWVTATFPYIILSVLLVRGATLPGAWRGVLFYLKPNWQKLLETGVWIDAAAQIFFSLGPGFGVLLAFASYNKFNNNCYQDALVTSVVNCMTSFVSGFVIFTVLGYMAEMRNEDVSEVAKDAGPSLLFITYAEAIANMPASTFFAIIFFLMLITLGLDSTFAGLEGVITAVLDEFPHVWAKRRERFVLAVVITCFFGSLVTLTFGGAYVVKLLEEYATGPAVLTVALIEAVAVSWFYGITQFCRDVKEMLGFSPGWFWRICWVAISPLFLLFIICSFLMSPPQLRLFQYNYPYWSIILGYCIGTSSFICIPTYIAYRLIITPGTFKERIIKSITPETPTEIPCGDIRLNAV

In the case of `O=C(SCCO[N+](=O)[O-])N1CC[C@@H](c2ccc(F)cc2)[C@H](COc2ccc3c(c2)OCO3)C1`, the Efficacy [1] is reported as < 15%.
With `Cc1ncsc1CCO[N+](=O)[O-]` the Activity (Rattus norvegicus [2]) was “Active”, the Activity (Mus musculus [3]) was “Active” and the Activity (Rattus norvegicus [4]) was “Active”. For the same compound, the Activity (Rattus norvegicus [5]) was “Active”.
For `CN(CCC(Oc1ccc(C(F)(F)F)cc1)c1ccccc1)C(=O)SCCO[N+](=O)[O-]` (stereo unspecified), the Efficacy [1] was < 15%, the Drug metabolism (Plasma [6]) was “Active” and the Drug metabolism [7] was “Active”. For the same compound, the Activity (Rattus norvegicus [8]) was “Active”, the Drug metabolism [9] was “Active” and the Activity (Rattus norvegicus [10]) was “Active”. The Drug metabolism (Brain [11]) was “Active”, the Drug metabolism (Brain [12]) was “Active” and the Activity (Mus musculus [13]) was “Active”. The Drug metabolism (Plasma [14]) was “Active”, the half-life at 200 µM [15] was 1.67 h and the Drug metabolism [16] was “Active”. For the same compound, the Activity (Rattus norvegicus [17]) was “Active”, the Drug metabolism [18] was 8.9 nM and the Drug metabolism [19] was “Active”.
In the case of `CNCCC(Oc1ccc(C(F)(F)F)cc1)c1ccccc1` (stereo unspecified), the Activity (Mus musculus [20]) is reported as “inactive”.
